Compound activity deposited in PubChem by several laboratories.
Tb hexokinase: blocks Trypanosoma brucei hexokinase 1 activity; recombinant TbHK1, G6PDH-coupled NADH A340; inhibition, % at 10 µM; hit rate 0.11% among 220,000; AID 1430;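 active = inhibition of 50% or more in the single-dose primary screen; inactive = inhibition below 50%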
HSF1 activator: increases HSF-1 driven luciferase reporter signal; NIH3T3-HGL HSF-1 luciferase reporter, MG132, 8 h; 100% = twice DMSO control signal; AID 504408; hit rate 1.7% among 300,000; activation, % at 9 µM;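 active = mean replicate activation of at least 50% with a set share of replicates each reaching 50%; inconclusive = only one of those two conditions met; inactive = mean below 50% and too few replicates reaching it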;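 note: 0% = median of the neutral control wells and 100% = twice that signal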
HSF1 inhib: HSF1 inhibition. NIH3T3-HGL HSE-luciferase, MG132-induced, luminescence 8 h; active compounds read low. activity change, negative = inhibition, % at 7.5 µM (by protocol). hit rate 0.77% among 300,000;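 active = more than half of replicate wells show activity change below -50%, luminescence cut by over half; inconclusive = some wells, but at most half, below -50%; inactive = no replicate well below -50%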;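 note: luciferase reports HSF-1 transcriptional activity via heat shock element; 0% = median of DMSO wells and -100% = zero luminescence signal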
HSP90 inh: HSP90 refolding inhibition in rabbit reticulocyte lysate; inhibition, % at 5.6 µM; hit rate 0.91% among 290,000; luciferase refolding luminescence, 3 h;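 active = inhibition above the screen-wide mean plus 3 SD, computed separately per campaign, cut at about 16% in these data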;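 note: 0% = DMSO wells and 100% = 60 µM geldanamycin wells; inhibitors lower the luminescence because luciferase stays unfolded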
HKDC1 inh: blocks human hexokinase HKDC1 activity; inhibition, % at 20 µM; Q2TB90; hit rate 0.16% among 340,000; recombinant HKDC1, G6PDH/diaphorase resazurin coupled fluorescence;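 active = inhibition above about 35% when tested at 20 µM, limit read from the data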;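 note: plate controls were DMSO wells with enzyme for no effect and DMSO wells lacking enzyme for full effect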
Target sequence (Q2TB90 whole entry, looked up): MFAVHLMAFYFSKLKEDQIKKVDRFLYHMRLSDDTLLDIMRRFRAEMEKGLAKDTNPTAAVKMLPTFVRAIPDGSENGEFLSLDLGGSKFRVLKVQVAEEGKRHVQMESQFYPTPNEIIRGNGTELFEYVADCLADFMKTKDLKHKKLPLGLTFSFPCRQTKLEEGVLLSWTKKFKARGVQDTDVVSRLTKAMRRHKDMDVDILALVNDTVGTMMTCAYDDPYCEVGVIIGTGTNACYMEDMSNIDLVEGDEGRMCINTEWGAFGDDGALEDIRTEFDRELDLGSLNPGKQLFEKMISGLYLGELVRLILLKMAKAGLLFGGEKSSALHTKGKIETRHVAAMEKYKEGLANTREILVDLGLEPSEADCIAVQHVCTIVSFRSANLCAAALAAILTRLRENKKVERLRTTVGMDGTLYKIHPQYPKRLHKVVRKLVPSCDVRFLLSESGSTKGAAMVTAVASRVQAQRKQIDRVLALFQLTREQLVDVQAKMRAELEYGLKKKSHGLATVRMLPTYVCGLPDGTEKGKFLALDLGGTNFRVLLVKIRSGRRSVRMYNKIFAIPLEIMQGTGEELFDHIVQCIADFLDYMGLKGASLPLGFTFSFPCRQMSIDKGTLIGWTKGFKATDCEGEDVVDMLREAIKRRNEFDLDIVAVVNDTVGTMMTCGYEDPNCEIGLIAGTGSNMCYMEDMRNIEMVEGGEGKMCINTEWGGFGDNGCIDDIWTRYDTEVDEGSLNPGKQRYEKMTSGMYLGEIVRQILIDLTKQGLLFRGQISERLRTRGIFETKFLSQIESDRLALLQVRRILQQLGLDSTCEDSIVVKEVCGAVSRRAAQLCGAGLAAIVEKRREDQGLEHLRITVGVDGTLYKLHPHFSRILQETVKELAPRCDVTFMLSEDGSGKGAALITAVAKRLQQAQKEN
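System: Recombinant HKDC1 hexokinase | Amount: HKDC1 at 5 µg/mL | Reagent: Glucose with 1 mM ATP | Doses: Single 20 µM dose | Incubation: Reaction time 90 min, room temperature, protected from light | Signal: Coupled resazurin fluorescence, excitation 525 nm, emission 613 nm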
Hsp70 act: switches on Hsp70 transcription | HeLa Hsp70 promoter luciferase reporter, luminescence; scaled: vehicle 0, proteasome-inhibitor control 100% | activation, % at 10 µM | hit rate 0.04% among 200,000 | AID 1203;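 active = activation above the mean across all tested compounds plus 3 SD, cutoff set per campaign, cut at about 5.5% in these data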;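 note: 100% = MG132 at 30 µM as the positive control and 0% = DMSO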
* hit, by the source's call; ? = inconclusive; . = not tested or not shown. A selection: hits, their analogues and other compounds. The true share with any hit is near 3.1%.

SMILES	Tb hexokinase	HSF1 activator	HSF1 inhib	HSP90 inh	HKDC1 inh	Hsp70 act
Cc1nnsc1S(=O)c1ccc(Cl)c(Cl)c1 (configuration not stated)	.	-84.6	-80.8*	-1.6	2.2	.
C=CCn1c(C)nnc1SCC(=O)Nc1nc(C)c(C(=O)N(C)C)s1	.	-81.4	-75.8*	0.0	-5.8	.
O=C1c2ccccc2C(=O)N1CSc1nnnn1-c1ccccc1	-0.5	22.4	5.2	-0.6	-2.3	-0.5
C/C(=N\NC(=O)c1c(C)nc2ccccn12)c1ccccc1F	.	5.6	-0.9	-0.2	0.5	.
NS(=O)(=O)c1cccc(NC(=O)Nc2ccc(Cl)cc2)c1	1.0	29.8	9.5	-0.4	2.7	.
CCCCN=Cc1c(C)[nH]n(-c2ccccc2)c1=S	-1.2	-1.0	-7.6	0.7	-11.7	-0.1
COc1ccc(-c2coc3cc4oc(=O)c(CC(=O)O)c(C)c4cc23)cc1	.	71.0*	20.8	2.3	26.3	.
O=C(Oc1ccccc1Cl)c1ccc(-n2cncn2)nc1	4.9	-91.8	-89.4*	-0.4	-7.8	0.5
CC(=O)c1ccc(OCc2cc(C(=O)N(C)Cc3ncc(C)[nH]3)no2)cc1	.	-3.0	-0.8	-6.7	-4.7	.
COc1ccccc1N1C(=O)S/C(=C\c2cc(C)n(C)c2C)C1=O	4.9	53.5*	10.3	4.2	2.4	0.1
Cc1nn(CC(=O)O)c(=O)c2ccccc12	-0.2	-6.2	-8.3	0.6	3.9	0.6
CCN(CCCNC(=O)Cn1cc2c(n1)CCCC2)c1cccc(C)c1	-0.3	59.1*	44.9	-2.1	1.4	-0.1
COCCCn1c(-c2ccc(OC)cc2)nc2c1c(=O)[nH]c(=O)n2Cc1ccccc1	.	15.0	0.4	4.1	2.5	.
CC(C)S(=O)(=O)c1csc(NC(=O)Nc2ccc(Cl)cc2)c1	8.7	76.7*	59.9	-0.7	-0.2	.
CCn1c(O)c(/C=C2\C=Nc3ccccc32)sc1=O	-5.2	74.4*	24.8	-0.2	-2.0	0.3
CC1CC(C)(C)OC(c2ccc(C(C)C)cc2)O1 (configuration not stated)	.	.	.	.	-8.3	.
O=C1C(Cc2ccccc2)Nc2ncnc(N3CCN(c4ccccc4)CC3)c2N1Cc1ccc(Cl)cc1 (configuration not stated)	.	2.3	9.2	.	2.7	.
CCCc1cc(=O)[nH]c(SCC(=O)Nc2sc3c(c2C(N)=O)CCCC3)n1	.	-16.5	-16.5	.	1.4	.
Cc1c(NC(=O)COC(=O)C2=COCCO2)cccc1[N+](=O)[O-]	.	8.8	-3.6	.	-6.5	.
Nc1nnc(CSCc2ccccc2Cl)s1	1.1	56.2*	15.6	-2.0	1.4	.
COC(=O)C1CSC(C(=O)OC)N1C(=O)Nc1c(C)cccc1C (configuration not stated)	5.8	-13.7	-4.0	1.7	-9.3	-0.4
CCCNC(=O)COc1coc(CN2CCN(c3ccccc3OC)CC2)cc1=O	.	-79.8	-72.5*	7.6	-3.6	.
Oc1ccc(F)c2cccnc12	-11.4	7.7	9.0	1.4	9.6	0.1
C#CCOCCOCCOCCNc1nc(N2CCN(C(=O)[C@H](C(C)C)n3cc(CCO)nn3)CC2)nc(N2CCN(C(=O)[C@H]([C@@H](C)CC)n3cc(CCC(=O)O)nn3)CC2)n1	.	.	.	.	-4.2	.
C/C(=N\OC(=O)c1ccc(F)cc1)c1ccc(F)c(F)c1	-7.9	53.7*	19.9	4.5	-2.0	.
SMILES	Tb hexokinase	HSF1 activator	HSF1 inhib	HSP90 inh	HKDC1 inh	Hsp70 act
C=CCNC(=S)NNC(=O)c1cccn(Cc2ccc(Cl)c(Cl)c2)c1=O	-1.6	81.4*	23.0	3.0	8.1	-0.1
CCOC(=O)c1c(C)oc2c1c1c(c3ccccc32)OCN(Cc2cccnc2)C1	-13.0	.	.	-2.5	17.5	0.2
O=C(Nc1nc2ccc(F)cc2s1)c1cccs1	0.0	79.5*	34.8	5.0	2.9	0.4
COc1ccc(N2CCN(CCC(=O)c3ccc4ccccc4c3)CC2)cc1	.	16.1	3.3	-2.6	10.0	.
CSc1cccc(NC(=O)c2cnn3ccccc23)c1	-6.9	81.1*	51.7	1.1	-2.4	.
Cc1ccc(S(=O)(=O)N2CCN(C(=O)c3c(-c4ccccc4)noc3C)CC2)cc1C	.	4.8	-2.0	-0.8	1.9	.
Cc1ccc(-c2cc3nc(-c4ccccc4)cc(N)n3n2)cc1	-22.1	61.5*	31.9	1.7	-7.4	0.2
